Compound activity from PubChem BioAssay.
Hits are enriched below; roughly 1.6% of the tested compounds scored in any of these assays.
PKA-R1A act – activates the PKA-R1A holoenzyme complex; activation, % at 11.4 µM; P00514+P68181; PKA-R1A dissociation, Cy5-IP20 fluorescence polarization; scaled: DMSO 0%, 113 µM cGMP 100%; 340,000 tested, 0.083% active;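 active = percent activation above the mean of all tested compounds plus 3 SD, cut at about 19% in these data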;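 also: higher means more PKAc released from R1A so a rise in polarization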
NR1D1 modulator – Rev-erb alpha (human) modulation; P20393; Rev-erbα–FITC-DNA binding, fluorescence polarization, 90 min; activity, % at 10 µM; 370,000 tested, 0.79% active; AID 1259318;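 active = activity above about 14%, limit read from the data; passing the limit was not always enough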;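 also: 0% = DMSO wells with 35 nM protein and 100% = DMSO wells with 750 nM protein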
NR2E3 ag-1 – activates human NR2E3 receptor. inhibition of corepressor binding, % at 3.98 µM. Q9Y5X4. 360,000 tested, 0.35% active. AID 602229. CHO-S Gal4-NCOR/VP16-NR2E3 two-hybrid, luciferase;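 active = inhibition above the mean of all tested compounds plus 3 SD, cut at about 70% in these data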;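 also: 0% = DMSO with NR2E3 transfected cells and 100% = cells lacking NR2E3 construct; higher means lower luciferase signal from less NR2E3 corepressor binding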
Target sequence (Q9Y5X4 whole entry, looked up, the tested form may be a part): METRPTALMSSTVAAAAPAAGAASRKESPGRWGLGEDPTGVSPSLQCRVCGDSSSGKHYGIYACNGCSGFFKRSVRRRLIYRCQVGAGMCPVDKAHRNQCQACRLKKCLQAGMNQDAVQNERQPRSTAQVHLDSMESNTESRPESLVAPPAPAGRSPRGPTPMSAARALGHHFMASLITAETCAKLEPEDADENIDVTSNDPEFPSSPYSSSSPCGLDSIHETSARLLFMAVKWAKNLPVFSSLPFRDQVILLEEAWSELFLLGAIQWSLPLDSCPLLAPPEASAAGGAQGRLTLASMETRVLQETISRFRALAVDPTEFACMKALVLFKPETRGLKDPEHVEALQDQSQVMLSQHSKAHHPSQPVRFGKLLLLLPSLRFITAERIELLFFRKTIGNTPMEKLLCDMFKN
NR2E3 ag-2 – agonists of human nuclear receptor NR2E3; Q9Y5X4; GST-NR2E3/biotin-RetCOR TR-FRET, 1536-well; inhibition of corepressor binding, % at 4.78 µM; 320,000 tested, 0.12% active; AID 2300;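 active = percent inhibition above the cutoff of mean plus 3 SD of all tested compounds, set per screening campaign, cut at about 20% in these data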;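 also: 0% = DMSO wells and 100% = biotin wells as full block of FRET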
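system = GST-tagged NR2E3 plus biotinylated RetCOR corepressor | input = 1.35 nM GST-NR2E3 | also added = 7 nM biotin-RetCOR | schedule = 5 h incubation at 4 °C | measured by = TR-FRET with europium anti-GST and streptavidin-D2, 340 nm excitation | read-out = percent loss of FRET ratio relative to control wells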
PKA-R2B activ – PKA-R2B complex activation | AID 504700 | 340,000 tested, 0.079% active | activation, % at 11.4 µM | PKA-R2B holoenzyme dissociation, Cy5-IP20 fluorescence polarization; R2B truncated from residue 108, S112A mutant; 0% DMSO only, 100% 113 µM cGMP;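 active = activation above a cutoff set at the mean over all compounds plus 3 SD, cut at about 18% in these data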;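 also: higher means more holoenzyme dissociation and a rise in polarization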
PG9 Ab binder – small molecules binding HIV-1 gp120 antibody PG9 | TR-FRET gp120-PG9 antibody binding | inhibition, % at 6.7 µM | 360,000 tested, 0.43% active; in the data active = inhibition above about 8.5%
R1A FP artifact – FP assay interference, PKA-R1A counter-screen; shares compounds with PKA-R1A act; Cy5-IP20 peptide alone, fluorescence polarization artifact counterscreen; activation, % at 11.4 µM; 280 tested, 7% active;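 active = mean activation over triplicate runs exceeds the adjusted cutoff derived for the parent primary screen, cut at about 19% in these data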;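 also: no PKA protein present so any polarization rise reflects compound interference; 0% = tracer peptide mix alone and 100% = mix with added PKA catalytic subunit; higher means stronger polarization artifact and likely false positive in parent screen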
PKA-R1A confirm – PKA-R1A complex activation, confirmation. shares compounds with PKA-R1A act. AID 504800. activation, % at 11.4 µM. 280 tested, 9% active. Cy5-IP20 fluorescence polarization, PKA-R1A holoenzyme dissociation;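 active = mean activation over replicate wells exceeds the adjusted hit threshold taken from the earlier primary screen, cut at about 20% in these data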;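 also: 0% = holoenzyme mix with DMSO only and 100% = cGMP-activated control wells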
Numbers without * were called inactive; nt = not tested or not shown.

SMILES	PKA-R1A act	NR1D1 modulator	NR2E3 ag-1	NR2E3 ag-2	PKA-R2B activ	PG9 Ab binder	R1A FP artifact	PKA-R1A confirm
Cc1ccc(-c2ccc(=O)n(CCC(=O)NCc3ccccn3)n2)cc1	18.6*	-1.8	-13.6	-1.9	8.0	-0.4	0.0	-0.2
CC(C)[C@H](NS(=O)(=O)c1ccc2c(c1)OCCO2)C(=O)OCC(=O)Nc1ccccc1	19.3*	-1.6	-17.3	-4.5	0.2	1.2	-1.1	0.9
COC(=O)c1sc2nc(SCc3cccc(Cl)c3)n(N)c(=O)c2c1C	-11.8	20.0	6.7	5.4	-5.6	-1.1	nt	nt
Cc1ccc(NS(=O)(=O)c2cc(Br)cnc2N)c(Cl)c1	-0.4	0.7	-11.0	1.9	-7.8	1.1	nt	nt
CCOc1cc(CNC(=O)CN2C(=O)c3ccccc3S2(=O)=O)ccc1OC	18.7*	3.6	2.4	5.0	-6.4	0.9	-1.5	-0.4
O=C(CN1C(=O)c2cccnc2C1=O)c1ccccc1	19.6*	3.5	-33.2	2.4	10.3	-1.1	-0.9	-2.0
C#CCCCN([C@H](C(=O)OC)C(C)C)S(=O)(=O)c1ccc(F)cc1Br	nt	0.3	nt	nt	nt	nt	nt	nt
O=C(Nc1c(-c2ccccc2)nc2ncccn12)c1ccccc1	nt	-0.8	nt	nt	nt	nt	nt	nt
CCC(O)(CC)C(=O)N(Nc1ccc(C)cc1)c1ccc(C)cc1	21.1*	1.6	-13.3	-1.7	0.6	0.0	3.3	1.4
CCCCC1=CC2=C(c3ccco3)C(=O)C(C)(OC(=O)c3ccc(OC)cc3)C(=O)C2=CN1CCN1CCOCC1 (configuration not stated)	5.8	nt	-28.3	4.3	11.4	nt	nt	nt
CC(C)C[C@@H]1COc2cc(Br)ccc2S(=O)(=O)N1Cc1cn(Cc2ccccc2)nn1	nt	-7.0	nt	nt	nt	nt	nt	nt
Cc1nc(N)c(C#N)c(-c2ccccc2)c1C	1.5	0.8	-31.2	-0.9	-13.2	-2.6	nt	nt
C[C@@H]1COc2cc(Br)ccc2S(=O)(=O)N1Cc1cn(CCC2OCCO2)nn1	nt	7.0	nt	nt	nt	nt	nt	nt
Cc1csc(NC(=O)CCCSc2nc3ccccc3s2)n1	1.6	2.8	24.5	-3.5	-8.0	0.2	nt	nt
CN(Cc1ccccc1)C(=O)C1CCN(S(=O)(=O)c2ccc(-n3cnnn3)cc2)CC1	20.7*	4.9	-26.9	0.1	9.5	-0.1	3.3	2.5
Cc1cc(NS(=O)(=O)C2CCN(C(=O)Cc3ccc(Cl)c(Cl)c3)CC2)no1	nt	1.2	nt	nt	nt	nt	nt	nt
Cc1sc(N)nc1-c1ccccc1	21.1*	0.8	-16.5	-2.5	-1.9	-0.2	1.3	0.2
COC(=O)[C@]1(CNC(C)=O)CC(=O)N(Cc2ccc(Cl)cc2)[C@@H]1c1ccc(OC)cc1	nt	6.3	nt	nt	nt	nt	nt	nt
Cc1ccc2c(c1)C1CS(=O)(=O)N(Cc3ccc(F)cc3)CN1C2 (configuration not stated)	nt	1.4	nt	nt	nt	nt	nt	nt
Cc1cc(Br)c(NC(=O)CN2C(=O)NC3(CCOc4ccccc43)C2=O)c(Br)c1 (configuration not stated)	20.0*	-3.3	-18.9	nt	2.5	2.0	0.4	4.2
O=S(=O)(c1ccc(Br)s1)N1CCN(CCc2ccccc2)CC1	19.2*	-2.8	10.0	0.8	-8.9	0.7	0.1	3.0
CCC(CO)n1cnnc1-c1ccncc1 (configuration not stated)	20.3*	5.2	11.0	2.0	7.2	0.2	2.9	-2.6
COC(=O)c1c(C)cc(OC(C)=O)c(C)c1OC(C)=O	19.6*	-0.5	-10.6	3.6	7.8	0.6	3.6	3.7
CC(C)CCOc1ccc(C(=O)N2CCCC2C(=O)O)cc1 (configuration not stated)	19.9*	-5.2	40.6	2.3	-1.9	-1.2	3.0	1.6
COc1ccc(S(=O)(=O)Nc2c(C)cccc2C)cc1-n1cnnn1	19.1*	2.8	-19.6	2.0	4.0	-0.7	6.6	6.0
SMILES	PKA-R1A act	NR1D1 modulator	NR2E3 ag-1	NR2E3 ag-2	PKA-R2B activ	PG9 Ab binder	R1A FP artifact	PKA-R1A confirm
COc1cccc(NC(=O)Cn2cc(C(=O)C3CC3)c3ccccc32)c1	-3.8	-2.4	-4.0	2.1	-3.4	0.8	nt	nt
CC(NC(=O)Cc1ccccc1)c1ccccc1 (configuration not stated)	19.1*	0.3	-25.7	2.7	10.8	-2.0	2.9	1.2
O=C(CSC(=S)N1CCCCC1)c1ccccc1	20.3*	-3.6	-62.6	1.9	9.5	-0.1	0.6	1.5
Nc1nnnn1/N=C/c1ccccn1	20.8*	1.0	-10.5	2.4	-2.8	0.9	-0.3	4.9
CC1(Cc2ccc(Cl)cc2)C(=O)Nc2ccc(S(=O)(=O)NC3CCCCC3)cc21 (configuration not stated)	nt	4.2	-21.8	nt	nt	-0.2	nt	nt
CCCC1CCC2(CC1)CCC2OC(=S)Nc1cccc(Cl)c1 (configuration not stated)	nt	6.1	nt	nt	nt	nt	nt	nt
O=C(C1=C(O)C(=O)N(Cc2ccco2)C1c1cccc(O)c1)c1ccco1 (configuration not stated)	19.5*	-8.8	7.3	3.9	1.5	-1.0	-0.6	-1.0
COCCCNC(=O)C[C@H]1C[C@@]2(C(=O)OC)C(=C[C@H](COCc3ccccc3)O[C@@H]2C)N(Cc2ccc3c(c2)OCO3)C1=O	nt	1.0	nt	nt	nt	2.6	nt	nt
Cc1cc(C(=O)COC(=O)c2ccc(CO)cc2)c(C)n1CC1COc2ccccc2O1 (configuration not stated)	18.8*	-7.6	-30.0	0.6	5.5	0.2	-0.2	1.0
COCCn1c(N)c(N(Cc2ccccc2)C(=O)COc2ccc(F)cc2Cl)c(=O)[nH]c1=O	20.4*	1.5	-15.0	-3.6	-0.5	2.2	4.0	5.0
Oc1ccc2ccccc2c1/C=N/n1cnnc1	18.6*	-5.0	-0.2	1.4	12.5	0.5	4.5	2.1
O=C(OCc1cn(Cc2ccc(F)c(F)c2)nn1)N1CCOCC1	nt	6.6	nt	nt	nt	nt	nt	nt
O=C(NCc1ccccc1Cl)C1CCCN(c2nc3ccccc3o2)C1 (configuration not stated)	nt	-9.4	nt	nt	nt	nt	nt	nt
C[C@@H](O[Si](c1ccccc1)(c1ccccc1)C(C)(C)C)[C@@H]1NC(=O)[C@@H]2C[C@]3(Br)c4ccccc4N(S(=O)(=O)c4ccccc4)[C@@H]3N2C1=O	nt	-6.1	nt	nt	nt	nt	nt	nt
CCOC(=O)c1sc2nc(C)n(N)c(=O)c2c1C	-1.1	-5.5	-27.0	4.0	0.9	-3.2	nt	nt
CC(=O)N1CCN(C(=O)CN2C(=O)NC(C)(c3ccc4ccccc4c3)C2=O)CC1 (configuration not stated)	-10.1	-3.3	-21.2	3.4	-8.1	-0.2	nt	nt
